From ChEMBL document CHEMBL1158362, “4-Phenoxybutoxy-substituted heterocycles--a structure-activity relationship study of blockers of the lymphocyte potassium channel Kv1.3” (Eur J Med Chem, 2009)
pIC50: −log10 of the molar value.

Columns and labels:
[1] = target: Potassium voltage-gated channel subfamily A member 3 (Homo sapiens, UniProt P22001); experiment: Inhibition of Kv1.3 potassium channel expressed in mouse L929 cells by whole cell patch clamp; type: cell-based
Summary of the method: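 Currents were evoked by 500 ms pulses to 40 mV every 45 s. Each compound was run three times at 4–5 concentrations, each on a different cell. IC50 came from a Hill fit of the reduction in area under the current curve.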

[2] = target: Potassium voltage-gated channel subfamily A member 5 (Homo sapiens) (UniProt P22460); experiment: Inhibition of Kv1.5 potassium channel by whole cell patch clamp
Summary of the method: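 Currents were recorded by whole-cell patch clamp from MEL-C88 cells. Each compound was tested three times at 4–5 concentrations, each experiment on a different cell. IC50 came from a Hill-equation fit of the reduction in area under the current curve.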

[3] = Selectivity for Kv1.3 potassium channel over Kv1.5 potassium channel
[4] = Half life in po dosed rhesus monkey; type: ADME, organism-based, Macaca mulatta; conditions: in vivo
[5] = Half life in po dosed rat; type: ADME, organism-based; conditions: in vivo

Potassium voltage-gated channel subfamily A member 3, sequence (P22001 whole entry): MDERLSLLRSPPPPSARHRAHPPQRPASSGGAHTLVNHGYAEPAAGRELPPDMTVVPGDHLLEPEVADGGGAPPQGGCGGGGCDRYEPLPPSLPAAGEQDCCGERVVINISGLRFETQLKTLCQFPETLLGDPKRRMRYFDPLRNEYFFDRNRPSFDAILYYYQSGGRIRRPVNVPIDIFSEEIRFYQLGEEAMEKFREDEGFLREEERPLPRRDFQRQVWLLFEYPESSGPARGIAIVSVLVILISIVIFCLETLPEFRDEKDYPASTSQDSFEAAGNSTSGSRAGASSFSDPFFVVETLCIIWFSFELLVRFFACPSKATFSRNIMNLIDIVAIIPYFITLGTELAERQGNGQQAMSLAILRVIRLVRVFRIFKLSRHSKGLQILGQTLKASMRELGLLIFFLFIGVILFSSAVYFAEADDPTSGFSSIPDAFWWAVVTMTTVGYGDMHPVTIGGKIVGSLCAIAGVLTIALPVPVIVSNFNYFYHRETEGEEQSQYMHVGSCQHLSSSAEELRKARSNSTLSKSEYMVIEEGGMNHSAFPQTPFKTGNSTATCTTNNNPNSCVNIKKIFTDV
Potassium voltage-gated channel subfamily A member 5 (Homo sapiens), sequence (P22460 whole entry): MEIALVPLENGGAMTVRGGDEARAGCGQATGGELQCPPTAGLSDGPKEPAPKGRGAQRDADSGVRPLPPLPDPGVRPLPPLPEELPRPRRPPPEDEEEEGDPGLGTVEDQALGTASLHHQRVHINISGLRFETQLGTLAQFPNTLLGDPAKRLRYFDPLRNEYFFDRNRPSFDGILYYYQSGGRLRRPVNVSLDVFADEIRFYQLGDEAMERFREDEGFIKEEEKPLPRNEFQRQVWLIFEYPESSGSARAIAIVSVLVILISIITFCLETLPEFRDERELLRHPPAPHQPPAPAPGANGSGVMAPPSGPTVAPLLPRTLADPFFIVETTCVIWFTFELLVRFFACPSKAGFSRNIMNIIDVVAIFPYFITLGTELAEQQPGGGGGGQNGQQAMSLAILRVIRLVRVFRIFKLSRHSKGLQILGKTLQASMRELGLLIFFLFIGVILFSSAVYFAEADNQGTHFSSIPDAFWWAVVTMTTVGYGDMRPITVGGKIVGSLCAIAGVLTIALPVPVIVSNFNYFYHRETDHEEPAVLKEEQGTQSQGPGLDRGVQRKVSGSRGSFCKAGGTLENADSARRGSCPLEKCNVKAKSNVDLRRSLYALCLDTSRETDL

SMILES	pIC50 [1]	IC50 [2]	Ratio IC50 (Kv1.5/Kv1.3) [3]	half-life [4]	half-life [5]
c1ccc(OCCCCOc2ccnc3ccccc23)cc1	< 5.00	3500 nM	< 0.35		
COc1c2ccoc2cc2oc(=O)ccc12 [BERGAPTEN]	4.00	177000 nM	1.75		
O=c1ccc2c(OCCCCOc3ccccc3)c3ccoc3cc2o1		45 nM		6.7 h	3 h
c1ccc(OCCCCOc2cccc3occc23)cc1	6.19	1000 nM			
COc1cccc2c(=O)c3ccccc3n(CCCCOc3ccccc3)c12	6.78	450 nM	2.73		
COc1c2occc2c(OC)c2c(OCCCCOc3ccccc3)cc(=O)oc12	6.35	850 nM	1.89		
c1ccc(OCCCCOc2c3ccccc3nc3occc23)cc1	6.00	2000 nM	2		
O=c1ccc2cc3ccoc3c(OCCCCOc3ccccc3)c2o1	6.00	1000 nM			
O=C1c2ccccc2C(=O)c2c(OCCCCOc3ccccc3)cccc21	5.15	10000 nM	1.43		
COc1cc2nc3occc3c(OCCCCOc3ccccc3)c2cc1OC	6.82	480 nM	3.2		
c1ccc(OCCCCOC2c3ccccc3Oc3ccccc32)cc1	4.92	15000 nM			
O=c1c(OCCCCOc2ccccc2)c(-c2ccccc2)oc2ccccc12	6.00	10000 nM	10		
c1ccc(OCCCCOc2ncnc3ccccc23)cc1		25000 nM			
O=c1c2ccccc2n(CCCCOc2ccccc2)c2occc12	6.00	2000 nM	2		
c1ccc(OCCCCOc2ccccc2)cc1	4.70				
O=c1ccoc2cc3occc3c(OCCCCOc3ccccc3)c12	6.77	200 nM			
c1ccc(OCCCCOc2cccc3ccccc23)cc1	4.82				
O=c1ccc2c(OCCCCOc3ccccc3)cccc2o1	6.82	520 nM	3.47		
COc1c2occc2c(OCCCCOc2ccccc2)c2c(=O)cc(C)oc12	5.82	2500 nM	1.67		
Cn1c(=O)cc(OCCCCOc2ccccc2)c2ccccc21	6.17	1500 nM			
COc1c2ccoc2c(OCCCCOc2ccccc2)c2oc(=O)cc(C)c12	6.50	280 nM	0.88		
Cc1cc(=O)c2c(OCCCCOc3ccccc3)c3ccoc3cc2o1	6.63	310 nM	1.33		
O=c1cc(OCCCCOc2ccccc2)c2ccccc2o1	6.05	1500 nM	1.69		
S=c1ccc2c(OCCCCOc3ccccc3)c3ccoc3cc2o1	7.77	380 nM	22		
